# In ChEMBL document CHEMBL3813671, “Unexpected Discovery of Dichloroacetate Derived Adenosine Triphosphate Competitors Targeting Pyruvate Dehydrogenase Kinase To Inhibit Cancer Proliferation” (J Med Chem, 2016):
# Calls of active or inactive are those of the source. The rule behind the calls is not given here.
# Tests used:
# MCF7 [1] = test: Induction of apoptosis in human MCF7 assessed as necrotic cells at 20 uM after 10 hrs by FITC-annexin V/propidium iodide staining-based flow cytometric analysis (reference value: 1.86%); type: functional
# [2] = molecular target: T1, [Pyruvate dehydrogenase (acetyl-transferring)] kinase isozyme 1, mitochondrial (Homo sapiens, UniProt Q15118); test: Inhibition of recombinant N-terminal 6xHis-SUMO-tagged human PDK1 (29 to 436 residues) expressed in Escherichia coli BL-21 assessed as phosphorylation of RYHGHSMSDP at 50 uM after 30 mins by Kinase-Glo luminescent assay
# MCF7 [3] = test: Cytotoxicity against human MCF7 cells assessed as growth inhibition at 40 uM after 72 hrs by MTT assay relative to control; type: functional, cell-based
# [4] = molecular target: T1, [Pyruvate dehydrogenase (acetyl-transferring)] kinase isozyme 1, mitochondrial; test: Inhibition of recombinant N-terminal 6xHis-SUMO-tagged human PDK1 (29 to 436 residues) expressed in Escherichia coli BL-21 assessed as activation of PDC at 50 uM
# [5] = molecular target: T1, [Pyruvate dehydrogenase (acetyl-transferring)] kinase isozyme 1, mitochondrial; test: Inhibition of recombinant N-terminal 6xHis-SUMO-tagged human PDK1 (29 to 436 residues) expressed in Escherichia coli BL-21 assessed as suppression of PDC phosphorylation at S293 at 50 uM after 30 mins by Western blot method
# MCF7 [6] = test: Induction of apoptosis in human MCF7 assessed as late apoptotic cells at 20 uM after 10 hrs by FITC-annexin V/propidium iodide staining-based flow cytometric analysis (reference value: 1.95%); type: functional
# MCF7 [7] = test: Reversal of hyperpolarized mitochondrial membrane potential in human MCF7 cells assessed as cells with vital and intact mitochondrial membranes at 20 uM after 12 hrs by JC1 staining-based flow cytometric analysis; type: functional
# Method in brief: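 MCF-7 cells treated 12 h (5, 10 or 20 µM), then stained with JC-1. Depolarization read as the ratio of green J-monomer to red J-aggregate fluorescence.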
# [8] = molecular target: T1, [Pyruvate dehydrogenase (acetyl-transferring)] kinase isozyme 1, mitochondrial; test: Inhibition of PDK1 in human MCF7 cells assessed as increase in oxygen consumption rate at 20 uM after 12 hrs; type: cell-based
# Method in brief: (§1)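 MCF-7 cells at 2.7×10⁴ cells/well in XF24 plates, attached, then grown 24 h at 37 °C in 5% CO2. Treated 12 h at 5, 10 or 20 µM, rinsed into glycolysis stress-test medium and held 1 h at 37 °C without CO2. OCR, ECAR and PPR then measured on a Seahorse XFe24 analyser. Significance P < 0.05 versus untreated control.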
# MCF7 [9] = test: Cytotoxicity against human MCF7 cells assessed as growth inhibition at 40 uM after 72 hrs by IncuCyte Zoom live cells imaging method; type: functional, cell-based
# [10] = molecular target: T1, [Pyruvate dehydrogenase (acetyl-transferring)] kinase isozyme 1, mitochondrial; test: Inhibition of PDK1 in human MCF7 cells assessed as increase in ratio of oxygen consumption rate to extracellular acidification rate at 20 uM after 12 hrs; type: cell-based; method in brief: as §1
# [11] = molecular target: T1, [Pyruvate dehydrogenase (acetyl-transferring)] kinase isozyme 1, mitochondrial; test: Inhibition of PDK1 in human MCF7 cells assessed as decrease in proton production rate at 20 uM after 12 hrs; type: cell-based; method in brief: as §1
# [12] = Cytotoxicity against human MCF10A cells assessed as growth inhibition at 10 uM after 72 hrs by MTT assay relative to control; type: cell-based, MCF-10A; conditions: read-out: GI
# A549 [13] = test: Cytotoxicity against human A549 cells assessed as growth inhibition at 40 uM after 72 hrs by MTT assay relative to control; type: functional, cell-based
# MCF7 [14] = test: Cytotoxicity against human MCF7 cells assessed as growth inhibition after 72 hrs by MTT assay; type: functional, cell-based; conditions: MCF7, 72 h
# Sus scrofa [15] = species on record: Sus scrofa; test: Activation of pig heart PDC assessed as production of NADH at 50 uM in presence of ATP
# Method in brief: (§2)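 Pig heart PDC (80 µg/ml, carrying intrinsic PDK activity) preincubated 40 min at 37 °C in Mops pH 7.20 buffer with NaF, acetyl-CoA, NADH and DTT. Kinase step 3 min at 37 °C with 55 µM ADP and 100 µM ATP, or no ATP. Stopped with ADP/pyruvate. Residual PDC activity then read as NADH formation at 340 nm, 37 °C, in Tris pH 7.8 with TPP, NAD+, pyruvate and CoA.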
# Sus scrofa [16] = species on record: Sus scrofa; test: Activation of pig heart PDC assessed as production of NADH at 50 uM in absence of ATP; method in brief: as §2
# [17] = molecular target: T1, [Pyruvate dehydrogenase (acetyl-transferring)] kinase isozyme 1, mitochondrial; test: Inhibition of PDK1 in human MCF7 cells assessed as decrease in lactate production at 20 uM after 12 hrs
# [18] = Cytotoxicity against human MCF10A cells assessed as growth inhibition at 40 uM after 72 hrs by MTT assay relative to control; type: cell-based, MCF-10A; conditions: read-out: GI
# MCF7 [19] = test: Induction of apoptosis in human MCF7 assessed as early apoptotic cells at 20 uM after 10 hrs by FITC-annexin V/propidium iodide staining-based flow cytometric analysis (reference value: 2.38%); type: functional
# A549 [20] = test: Cytotoxicity against human A549 cells assessed as growth inhibition after 72 hrs by MTT assay; type: functional, cell-based; conditions: A549, 72 h
# MCF7 [21] = test: Induction of apoptosis in human MCF7 assessed as viable cells at 20 uM after 10 hrs by FITC-annexin V/propidium iodide staining-based flow cytometric analysis (reference value: 93.8%); type: functional; conditions: MCF7, 10 h, read-out: Activity
# MCF7 [22] = test: Induction of mitochondrial membrane potential depolarization in human MCF7 cells at 60 uM after 12 hrs by TMRM staining-based assay; type: functional, cell-based
# [23] = molecular target: T1, [Pyruvate dehydrogenase (acetyl-transferring)] kinase isozyme 1, mitochondrial; test: Inhibition of PDK1 in human MCF7 cells assessed as decrease in extracellular acidification rate at 20 uM after 12 hrs; type: cell-based; method in brief: as §1
# [24] = molecular target: T1, [Pyruvate dehydrogenase (acetyl-transferring)] kinase isozyme 1, mitochondrial; conditions: MCF7, 10 mM
# MCF7 [25] = test: Induction of apoptosis in human MCF7 assessed as late apoptotic cells at 10 mM after 10 hrs by FITC-annexin V/propidium iodide staining-based flow cytometric analysis (reference value: 1.95%); type: functional
# [26] = molecular target: T1, [Pyruvate dehydrogenase (acetyl-transferring)] kinase isozyme 1, mitochondrial; conditions: MCF7, 10 mM; remark: listed apart in the source
# Sus scrofa [27] = species on record: Sus scrofa; test: Activation of pig heart PDC assessed as production of NADH at 10 mM in presence of ATP
# Method in brief: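 Pig PDC with its intrinsic PDKs preincubated 40 min at 37 °C at 80 µg/ml in Mops buffer pH 7.20 with acetyl-CoA, NADH, NaF. Kinase step run 3 min at 37 °C after 2.2-fold dilution into buffer with 55 µM ADP and 100 µM ATP, stopped with ADP/pyruvate. Residual PDC activity read as NADH at 340 nm in Tris pH 7.8 with NAD+, pyruvate, CoA, thiamine pyrophosphate.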
# [28] = Cytotoxicity against human MCF10A cells assessed as growth inhibition at 10 mM after 72 hrs by MTT assay relative to control; type: cell-based, MCF-10A; conditions: read-out: GI
# [29] = Cytotoxicity against human MCF10A cells assessed as growth inhibition at 20 uM after 72 hrs by MTT assay relative to control; type: cell-based, MCF-10A; conditions: read-out: GI
# MCF7 [30] = test: Induction of apoptosis in human MCF7 assessed as viable cells at 10 mM after 10 hrs by FITC-annexin V/propidium iodide staining-based flow cytometric analysis (reference value: 93.8%); type: functional; conditions: MCF7, 10 h, read-out: Activity
# [31] = molecular target: T1, [Pyruvate dehydrogenase (acetyl-transferring)] kinase isozyme 1, mitochondrial; conditions: MCF7, 10 mM; remark: listed apart in the source
# [32] = molecular target: T1, [Pyruvate dehydrogenase (acetyl-transferring)] kinase isozyme 1, mitochondrial; conditions: MCF7, 10 mM; remark: listed apart in the source
# [33] = molecular target: T1, [Pyruvate dehydrogenase (acetyl-transferring)] kinase isozyme 1, mitochondrial; conditions: MCF7, 10 mM; remark: listed apart in the source
# MCF7 [34] = test: Reversal of hyperpolarized mitochondrial membrane potential in human MCF7 cells assessed as cells with vital and intact mitochondrial membranes at 10 mM after 12 hrs by JC1 staining-based flow cytometric analysis; type: functional
# Method in brief: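 MCF-7 treated 12 h, then stained with JC-1. Mitochondrial potential read as the ratio of green J-monomer to red J-aggregate fluorescence, where a higher ratio marks depolarization. P < 0.05 computed against the […] DCA-treated group.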
# MCF7 [35] = test: Induction of apoptosis in human MCF7 assessed as necrotic cells at 10 mM after 10 hrs by FITC-annexin V/propidium iodide staining-based flow cytometric analysis (reference value: 1.86%); type: functional
# MCF7 [36] = test: Induction of apoptosis in human MCF7 assessed as early apoptotic cells at 10 mM after 10 hrs by FITC-annexin V/propidium iodide staining-based flow cytometric analysis (reference value: 2.38%); type: functional
# A549 [37] = test: Cytotoxicity against human A549 cells assessed as growth inhibition at 40 uM after 72 hrs by IncuCyte Zoom live cells imaging method; type: functional, cell-based
inhibition [2],inhibition [4],inhibition [5],inhibition [8],inhibition [10],inhibition [11],Activity (Sus scrofa [15]),Activity (Sus scrofa [16]),inhibition [17],SMILES,Activity (MCF7 [1]) [%],growth inhibition (GI) (MCF7 [3]),Activity (MCF7 [6]) [%],Activity (MCF7 [7]) [%],"inhibition at 72 h, 10 µM [12] [%]",growth inhibition (GI) (A549 [13]),IC50 (MCF7 [14]) [µM],"inhibition at 72 h, 40 µM [18] [%]",Activity (MCF7 [19]) [%],IC50 (A549 [20]) [µM],viability at 20 µM (MCF7 [21]) [%],also measured
Active,Active,Active,Active,Active,Active,inactive,Active,Active,O=C(Nc1c(Cl)ncnc1Cl)C(Cl)Cl,3.91,Active,10.6,60.1,4.91,Active,19.3,42.4,4.84,28.4,80.7,growth inhibition (GI) (MCF7 [9]): Active; Activity (MCF7 [22]): Active; inhibition [23]: Active
,,,,,,,,,O=C([O-])C(Cl)Cl.[Na+] [SODIUM DICHLOROACETATE],,,,77.7,,,12400,,,23600,,"inhibition [24]: Active; Activity (MCF7 [25]): 9.94%; inhibition [26]: Active; Activity (Sus scrofa [27]): Active; inhibition at 72 h, 10000 µM [28]: 41.1%; inhibition at 72 h, 20 µM [29]: 3.42%; viability at 10000 µM (MCF7 [30]): 83.3%; inhibition [31]: Active; inhibition [32]: Active; inhibition [33]: Active; Activity (MCF7 [34]): 69%; Activity (MCF7 [35]): 3.09%; Activity (MCF7 [36]): 3.64%"
Active,Active,Active,Active,Active,Active,inactive,Active,Active,Cc1nc(Cl)c(NC(=O)C(Cl)Cl)c(Cl)n1,2.7,Active,9.87,68.6,7.57,Active,22.9,41.6,4.43,26,83,growth inhibition (GI) (A549 [37]): Active; Activity (MCF7 [22]): Active; inhibition [23]: Active
